Results on six compounds are retold here after ChEMBL document CHEMBL1126988, “Quinolone antibacterials containing the new 7-[3-(1-aminoethyl)-1- pyrrolidinyl] side chain: the effects of the 1-aminoethyl moiety and its stereochemical configurations on potency and in vivo efficacy” (J Med Chem, 1993).

≈ marks a conversion by molar mass, not a printed value.

The subject of test [1] is Staphylococcus aureus. The test can be described thus: Minimum inhibitory concentration was evaluated in vitro against Staphylococcus aureus UC 76. Type of test: functional. An outline of the steps:
(§1)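 Standard microtitration broth assay against a panel of 10 Gram-positive and Gram-negative organisms. MIC read in µg/mL and averaged over multiple experiments.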

In test [2] the test system is Providencia rettgeri. The experiment in a line: Minimum inhibitory concentration was evaluated in vitro against Providencia rettgeri M1771. Type of test: functional. The conditions noted are these: Providencia rettgeri; read-out: MIC. The gist of the method:
as §1

Test [3] relates to Staphylococcus aureus. The test can be described thus: Minimum inhibitory concentration was evaluated in vitro against Staphylococcus aureus H 228. It is filed as functional. An outline of the steps:
as §1

The subject of test [4] is Escherichia coli. The experiment in a line: Antibacterial activity against Escherichia coli Vogel after oral administration in mouse. Type of test: functional. Particulars: Escherichia coli, po; read-out: PD50.
In test [5] the test system is Escherichia coli. The test can be described thus: Antibacterial activity against Escherichia coli Vogel after subcutaneous administration in mouse. It is filed as functional. The conditions noted are these: for ED50: Escherichia coli, sc, read-out: PD50.
In test [6] the test system is Streptococcus pyogenes. The test can be described thus: Antibacterial activity measured as mouse protection against Streptococcus pyogenes C 203 after subcutaneous administration. It is filed as functional. The conditions noted are these: Streptococcus pyogenes, C 203, sc; read-out: PD50.
The test system of test [7] is Streptococcus pyogenes. The experiment in a line: Compounds were evaluated in vivo for antibacterial activity for mouse protection against Streptococcus pyogenes C 203 after oral administration. It is filed as functional. Particulars: for ED50: Streptococcus pyogenes, C 203, po, read-out: PD50.
Test [8] has as its target DNA gyrase (Escherichia coli, UniProt P0AES4+P0AES6). The test can be described thus: Inhibition against DNA gyrase. It is filed as protein-complex assay.
Test [9] relates to Enterobacter cloacae. The experiment in a line: Minimum inhibitory concentration in vitro against Enterobacter cloacae MA 2646. Type of test: functional. Particulars: Enterobacter cloacae; read-out: MIC.
Test [10] relates to Pseudomonas aeruginosa. The experiment in a line: Minimum inhibitory concentration was evaluated in vitro against Pseudomonas aeruginosa UI-18. Particulars: Pseudomonas aeruginosa; read-out: MIC. It is filed as functional. The gist of the method: as §1
The test system of test [11] is Enterococcus faecalis. The experiment in a line: Minimum inhibitory concentration was evaluated in vitro against Enterococcus faecalis MGH-2. Type of test: functional. An outline of the steps:
as §1

For test [12], the system named is Streptococcus pyogenes. The experiment in a line: Minimum inhibitory concentration was evaluated in vitro against Streptococcus pyogenes C 203. Type of test: functional. An outline of the steps: as §1
Test [13] deals with Escherichia coli. The test can be described thus: Antibacterial activity in vitro against Escherichia coli Vogel. It is filed as functional. Particulars: Escherichia coli; read-out: MIC. The gist of the method:
as §1

Test [14] concerns Klebsiella pneumoniae. The experiment in a line: Minimum inhibitory concentration was evaluated in vitro against Klebsiella pneumoniae MGH2. It is filed as functional. The conditions noted are these: Klebsiella pneumoniae; read-out: MIC. The gist of the method: as §1
Test [15] concerns Streptococcus pneumoniae. The experiment in a line: Minimum inhibitory concentration was evaluated in vitro against Streptococcus pneumoniae SV-1. Type of test: functional. An outline of the steps: as §1
The nature of test [16]: Clonogenic cytotoxicity against hamster V-79 cells. Type of test: functional, Cricetulus griseus, V79. An outline of the steps: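 Chinese hamster V-79 cells grown overnight, then drug-treated for 3 h at 37 °C. Medium is replaced with fresh medium and cells are incubated 5 days to allow colony formation. IC50 (µg/mL) is the concentration inhibiting colony formation by 50% relative to control.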

For test [17], the species on record is Mus musculus. The experiment in a line: Compound was evaluated for phototoxicity no-effect dose in mouse. Type of test: functional. An outline of the steps: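 Depilated female CD-1 mice, five per dose plus controls. Animals are dosed orally and then exposed daily to UV-A (320–400 nm) for 3 h, for up to 4 days or until a definite positive response. Redness or erythema relative to controls, read 24 h after irradiation, counts as positive. Reported as the highest dose with no effect (mg/kg).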

The mark [18] stands for this setting: Staphylococcus aureus, read-out: MIC.
Setting [19] is: Enterococcus faecalis, read-out: MIC.
[20] abbreviates: Streptococcus pyogenes, read-out: MIC.
Setting [21] is: Streptococcus pneumoniae, read-out: MIC.

For `CC1(CN)CCN(c2cc3c(cc2F)c(=O)c(C(=O)O)cn3C2CC2)C1` (stereo not given), the MIC is 0.013 µg/mL (≈ 0.0362 µM) in test [1] (setting [18]), 0.8 µg/mL (≈ 2.23 µM) in test [2] and 0.1 µg/mL (≈ 0.278 µM) in [3] (setting [18]). The ED50 in [4] stood at 43 mg/kg; in test [5], 3 mg/kg; in [6] it was 3 mg/kg; in test [7], 31 mg/kg. The half-maximal inhibitory concentration (IC50) in [8] was 2.78 µM.

As to `CC1(CN)CCN(c2nc3c(cc2F)c(=O)c(C(=O)O)cn3C2CC2)C1` (stereo not given), the minimum inhibitory concentration (MIC) in test [9] was 0.1 µg/mL (≈ 0.277 µM); in test [10], 0.8 µg/mL (≈ 2.22 µM); in test [1] (setting [18]), 0.006 µg/mL (≈ 0.0166 µM); in test [11] (setting [19]) it was 0.05 µg/mL (≈ 0.139 µM); in test [12] (setting [20]), 0.05 µg/mL (≈ 0.139 µM); in test [2] it was 0.4 µg/mL (≈ 1.11 µM). Besides, the MIC in test [3] (setting [18]) amounted to 0.025 µg/mL (≈ 0.0694 µM); in test [13], 0.2 µg/mL (≈ 0.555 µM); in [14] it was 0.1 µg/mL (≈ 0.277 µM); in [15] (setting [21]) it was 0.025 µg/mL (≈ 0.0694 µM). Moreover, the ED50 in test [4] came to 10 mg/kg; in [5], 2 mg/kg; in test [6] it was 2 mg/kg; in [7], 6 mg/kg. The compound also showed an IC50 in test [8] of 13.9 µM.

As to `CCN[C@H](C)[C@H]1CCN(c2c(F)cc3c(=O)c(C(=O)O)cn(C4CC4)c3c2C(F)(F)F)C1` (racemic), the minimum inhibitory concentration (MIC) in test [9] worked out at 0.4 µg/mL (≈ 0.878 µM); in test [10], 6.3 µg/mL (≈ 13.8 µM); in test [1] (setting [18]), 0.013 µg/mL (≈ 0.0285 µM); in [11] (setting [19]), 0.1 µg/mL (≈ 0.22 µM); in test [12] (setting [20]), 0.025 µg/mL (≈ 0.0549 µM); in test [2] it was 1.6 µg/mL (≈ 3.51 µM). For the same compound, the MIC in [3] (setting [18]) amounted to 0.05 µg/mL (≈ 0.11 µM); in test [13], 0.8 µg/mL (≈ 1.76 µM); in test [14], 1.6 µg/mL (≈ 3.51 µM); in test [15] (setting [21]), 0.013 µg/mL (≈ 0.0285 µM). For the same compound, the ED50 in test [4] came out at 5 mg/kg; in [5], 3 mg/kg; in test [6], 0.5 mg/kg; in [7] it was 0.7 mg/kg. Moreover, it took 1.93 µM to reach half-maximal inhibition in test [8] (IC50).

Take `C[C@@H](N)[C@@H]1CCN(c2nc3c(cc2F)c(=O)c(C(=O)O)cn3C2CC2)C1`: the minimal inhibitory concentration (MIC) in test [9] came out at 0.05 µg/mL (≈ 0.139 µM); in test [10], 0.8 µg/mL (≈ 2.22 µM); in test [1] (setting [18]) it was 0.006 µg/mL (≈ 0.0166 µM); in [11] (setting [19]), 0.05 µg/mL (≈ 0.139 µM); in [12] (setting [20]) it was 0.013 µg/mL (≈ 0.0361 µM); in test [2], 0.4 µg/mL (≈ 1.11 µM). For the same compound, the MIC is 0.05 µg/mL (≈ 0.139 µM) in test [3] (setting [18]), 0.05 µg/mL (≈ 0.139 µM) in test [13], 0.1 µg/mL (≈ 0.277 µM) in test [14] and 0.006 µg/mL (≈ 0.0166 µM) in [15] (setting [21]). Besides, the ED50 in test [6] amounted to 2 mg/kg; in test [7] it was 14 mg/kg. In test [8], the half-maximal inhibitory concentration (IC50) was 2.08 µM.

In the case of `C[C@@H](N)[C@H]1CCN(c2nc3c(cc2F)c(=O)c(C(=O)O)cn3C2CC2)C1` (racemic), the minimal inhibitory concentration (MIC) was 0.05 µg/mL (≈ 0.139 µM) in test [9]; 0.8 µg/mL (≈ 2.22 µM) in test [10]; 0.025 µg/mL (≈ 0.0694 µM) in test [1]; 0.1 µg/mL (≈ 0.277 µM) in test [11]; 0.05 µg/mL (≈ 0.139 µM) in test [12]; 0.2 µg/mL (≈ 0.555 µM) in test [2]. In addition, the MIC in test [3] amounted to 0.2 µg/mL (≈ 0.555 µM); in test [13], 0.05 µg/mL (≈ 0.139 µM); in [14] it was 0.1 µg/mL (≈ 0.277 µM); in [15] it was 0.05 µg/mL (≈ 0.139 µM). Also, the PD50 in test [5] came out at 1 mg/kg; in [7], 15 mg/kg. For the same compound, the ED50 in test [6] came to 5 mg/kg. Besides, the Cytotoxicity in [16] turned out to be 84 µg/mL. In addition, the Dose in [17] is greater than 100 mg/kg. Besides, in test [8], the 50% inhibitory concentration (IC50) is 6.94 µM.

On to `C[C@@H](N)[C@@H]1CCN(c2cc3c(cc2F)c(=O)c(C(=O)O)cn3C2CC2)C1`, for which the minimal inhibitory concentration (MIC) is 0.2 µg/mL (≈ 0.556 µM) in test [9]; 1.6 µg/mL (≈ 4.45 µM) in test [10]; 0.05 µg/mL (≈ 0.139 µM) in [1] (setting [18]); 0.1 µg/mL (≈ 0.278 µM) in test [11] (setting [19]); 0.025 µg/mL (≈ 0.0696 µM) in test [12] (setting [20]); 0.8 µg/mL (≈ 2.23 µM) in test [2]. Besides, the MIC worked out at 0.2 µg/mL (≈ 0.556 µM) in [3] (setting [18]), 0.1 µg/mL (≈ 0.278 µM) in [13], 0.4 µg/mL (≈ 1.11 µM) in test [14] and 0.025 µg/mL (≈ 0.0696 µM) in [15] (setting [21]). The ED50 in test [6] was 2 mg/kg; in test [7], greater than 100 mg/kg. In test [8], this compound showed a half-inhibitory concentration (IC50) of 2.09 µM.
